Data taken from ChEMBL document CHEMBL1154983, “Arylpiperazine-containing pyrrole 3-carboxamide derivatives targeting serotonin 5-HT(2A), 5-HT(2C), and the serotonin transporter as a potential antidepressant” (Bioorg Med Chem Lett, 2010).
pIC50: −log10 of the molar value. Active and inactive are the calls of the source. No cut-off for these calls is given here.

How the values were obtained:
D(4) dopamine receptor = biological target: T1, D(4) dopamine receptor (Homo sapiens, UniProt P21917); assay: Inhibition of dopamine D4 receptor
T1 sequence (P21917 whole entry): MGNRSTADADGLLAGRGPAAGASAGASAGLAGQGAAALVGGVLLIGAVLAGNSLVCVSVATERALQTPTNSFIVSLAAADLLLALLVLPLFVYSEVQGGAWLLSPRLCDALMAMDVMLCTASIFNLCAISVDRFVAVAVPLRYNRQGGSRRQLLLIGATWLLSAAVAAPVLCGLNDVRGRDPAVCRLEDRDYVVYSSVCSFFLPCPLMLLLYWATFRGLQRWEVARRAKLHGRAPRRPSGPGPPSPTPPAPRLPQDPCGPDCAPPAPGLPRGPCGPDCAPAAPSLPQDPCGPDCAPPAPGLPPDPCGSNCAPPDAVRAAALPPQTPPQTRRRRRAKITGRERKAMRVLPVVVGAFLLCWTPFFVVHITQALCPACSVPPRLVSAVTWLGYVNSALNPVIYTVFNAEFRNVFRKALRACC

[1] = biological target: 5-hydroxytryptamine receptor 7 (Homo sapiens, UniProt P34969); assay: Inhibition of 5HT7 receptor
Chain of 5-hydroxytryptamine receptor 7 (P34969 whole entry): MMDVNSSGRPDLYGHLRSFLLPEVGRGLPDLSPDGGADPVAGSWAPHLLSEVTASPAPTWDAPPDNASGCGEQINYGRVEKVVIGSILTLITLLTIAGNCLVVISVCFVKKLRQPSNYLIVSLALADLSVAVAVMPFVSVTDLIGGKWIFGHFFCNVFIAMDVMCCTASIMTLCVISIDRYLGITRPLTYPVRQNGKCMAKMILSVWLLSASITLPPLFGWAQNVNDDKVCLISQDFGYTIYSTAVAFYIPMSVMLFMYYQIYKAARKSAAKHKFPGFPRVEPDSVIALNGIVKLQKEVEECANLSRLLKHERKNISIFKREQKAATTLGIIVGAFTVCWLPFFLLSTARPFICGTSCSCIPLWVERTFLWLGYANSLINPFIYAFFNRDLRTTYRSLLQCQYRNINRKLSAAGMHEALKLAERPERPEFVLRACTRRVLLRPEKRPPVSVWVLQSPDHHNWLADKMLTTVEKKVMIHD

[2] = biological target: 5-hydroxytryptamine receptor 6 (Homo sapiens, UniProt P50406); assay: Inhibition of 5HT6 receptor
Chain of 5-hydroxytryptamine receptor 6 (P50406 whole entry): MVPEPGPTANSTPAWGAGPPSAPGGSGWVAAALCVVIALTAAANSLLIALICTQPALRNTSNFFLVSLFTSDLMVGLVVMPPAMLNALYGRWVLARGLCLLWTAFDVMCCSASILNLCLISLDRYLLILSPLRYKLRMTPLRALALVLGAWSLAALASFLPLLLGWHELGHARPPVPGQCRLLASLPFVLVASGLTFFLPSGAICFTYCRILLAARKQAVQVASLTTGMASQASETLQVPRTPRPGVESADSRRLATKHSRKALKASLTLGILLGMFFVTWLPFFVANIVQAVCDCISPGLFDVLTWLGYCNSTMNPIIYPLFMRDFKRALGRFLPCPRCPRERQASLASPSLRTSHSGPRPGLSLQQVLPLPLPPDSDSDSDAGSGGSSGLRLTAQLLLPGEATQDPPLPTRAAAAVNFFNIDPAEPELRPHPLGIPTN

Mus musculus [3] = assay: Antidepressant activity in mouse assessed as decrease in duration of immobility at 25 mg/kg, po during final 5 mins of the 6 mins session by forced swimming test; type: functional; set-up: scale not given: the % may be the effect or the level left
Summary of the method: (§1)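 Mice swam 10 min in a 25-cm glass cylinder (10 cm diameter) holding 15 cm of water at 23 1 °C. Twenty-four hours later, drug was given po 60 min before retesting. Immobility (floating upright with only small movements keeping head above water) was totalled over the last 5 min of the 6-min test.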

D(2) dopamine receptor = D(2) dopamine receptor (Homo sapiens, UniProt P14416); assay: Inhibition of dopamine D2 receptor
Chain of D(2) dopamine receptor (P14416 whole entry): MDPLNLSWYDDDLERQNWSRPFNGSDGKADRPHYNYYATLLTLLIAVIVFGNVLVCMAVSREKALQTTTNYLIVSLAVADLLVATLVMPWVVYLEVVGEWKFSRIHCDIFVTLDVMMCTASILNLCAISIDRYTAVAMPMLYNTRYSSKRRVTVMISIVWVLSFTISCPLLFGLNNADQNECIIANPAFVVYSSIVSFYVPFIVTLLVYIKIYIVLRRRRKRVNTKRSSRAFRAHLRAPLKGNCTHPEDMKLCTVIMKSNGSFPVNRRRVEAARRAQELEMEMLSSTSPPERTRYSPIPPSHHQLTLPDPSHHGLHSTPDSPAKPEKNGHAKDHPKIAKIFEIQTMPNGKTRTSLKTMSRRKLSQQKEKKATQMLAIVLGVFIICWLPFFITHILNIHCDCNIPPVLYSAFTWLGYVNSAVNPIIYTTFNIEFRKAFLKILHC

D(3) dopamine receptor = D(3) dopamine receptor (Homo sapiens, UniProt P35462); assay: Inhibition of dopamine D3 receptor
Chain of D(3) dopamine receptor (P35462 whole entry): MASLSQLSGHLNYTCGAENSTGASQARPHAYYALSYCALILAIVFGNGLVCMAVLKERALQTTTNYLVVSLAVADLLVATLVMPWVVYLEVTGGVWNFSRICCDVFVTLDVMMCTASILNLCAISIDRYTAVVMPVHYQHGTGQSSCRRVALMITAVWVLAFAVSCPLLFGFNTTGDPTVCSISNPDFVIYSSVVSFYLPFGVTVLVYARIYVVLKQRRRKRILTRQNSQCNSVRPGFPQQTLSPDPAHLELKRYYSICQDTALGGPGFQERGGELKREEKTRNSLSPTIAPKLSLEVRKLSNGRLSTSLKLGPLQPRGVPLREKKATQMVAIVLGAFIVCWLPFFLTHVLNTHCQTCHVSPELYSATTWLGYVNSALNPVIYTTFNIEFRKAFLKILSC

[4] = biological target: T2, 5-hydroxytryptamine receptor 1A (Homo sapiens, UniProt P08908); assay: Inhibition of 5HT1A receptor
T2 sequence (P08908 whole entry): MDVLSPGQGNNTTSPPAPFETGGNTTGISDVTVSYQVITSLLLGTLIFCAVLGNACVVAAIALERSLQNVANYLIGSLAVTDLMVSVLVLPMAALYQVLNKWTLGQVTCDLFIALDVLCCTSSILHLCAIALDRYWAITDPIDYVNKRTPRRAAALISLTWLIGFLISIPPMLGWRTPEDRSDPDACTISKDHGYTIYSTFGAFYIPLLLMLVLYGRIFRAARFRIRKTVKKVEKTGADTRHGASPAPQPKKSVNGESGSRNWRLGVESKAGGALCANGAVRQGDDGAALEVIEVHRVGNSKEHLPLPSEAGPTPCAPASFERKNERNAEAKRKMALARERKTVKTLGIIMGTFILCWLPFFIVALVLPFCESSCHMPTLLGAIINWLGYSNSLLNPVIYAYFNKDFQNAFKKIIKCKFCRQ

[5] = biological target: Sodium-dependent serotonin transporter (Homo sapiens, UniProt P31645); assay: Displacement of [3H]imipramine from human SERT expressed in HEK293 cells after 30 mins by rapid filtration assay; type: cell-based
Chain of Sodium-dependent serotonin transporter (P31645 whole entry): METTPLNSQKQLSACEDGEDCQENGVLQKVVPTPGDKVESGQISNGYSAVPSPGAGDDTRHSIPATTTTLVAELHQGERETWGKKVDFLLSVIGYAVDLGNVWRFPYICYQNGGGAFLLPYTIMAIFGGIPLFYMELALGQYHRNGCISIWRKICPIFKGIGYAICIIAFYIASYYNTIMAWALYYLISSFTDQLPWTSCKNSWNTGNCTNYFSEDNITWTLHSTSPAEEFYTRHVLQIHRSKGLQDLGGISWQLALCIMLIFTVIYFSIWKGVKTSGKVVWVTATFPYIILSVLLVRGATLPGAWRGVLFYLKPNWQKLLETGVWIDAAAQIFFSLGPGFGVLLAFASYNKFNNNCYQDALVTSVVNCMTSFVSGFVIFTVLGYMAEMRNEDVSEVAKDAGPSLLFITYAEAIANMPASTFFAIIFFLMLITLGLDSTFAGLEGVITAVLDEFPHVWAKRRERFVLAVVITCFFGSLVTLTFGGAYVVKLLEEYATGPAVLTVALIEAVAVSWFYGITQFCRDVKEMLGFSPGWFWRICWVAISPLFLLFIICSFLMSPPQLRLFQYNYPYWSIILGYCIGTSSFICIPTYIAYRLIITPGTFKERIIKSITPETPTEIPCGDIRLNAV
Summary of the method: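 Frozen membranes were from HEK293 cells expressing human SERT, with 4 nM [3H]imipramine in 50 mM Tris–HCl pH 7.4, 120 mM NaCl and 5 mM KCl. Unlabelled imipramine defined nonspecific binding. Incubation ran 30 min at 27 °C, terminated by rapid filtration through 0.5% PEI-presoaked glass-fibre filters.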

Mus musculus [6] = assay: Antidepressant activity in mouse assessed as decrease in duration of immobility at 10 mg/kg, po during final 5 mins of the 6 mins session by forced swimming test; type: functional; summary of the method: as §1
Mus musculus [7] = assay: Antidepressant activity in mouse assessed as decrease in duration of immobility at 100 mg/kg, po during final 5 mins of the 6 mins session by forced swimming test; type: functional; set-up: scale not given: the % may be the effect or the level left; summary of the method: as §1
[8] = biological target: T3, 5-hydroxytryptamine receptor 2C (Homo sapiens, UniProt P28335); assay: Displacement of [3H]mesulergine from human recombinant 5-HT2C receptor expressed in CHO-K1 cells after 60 mins by rapid filtration assay; type: cell-based
T3 sequence (P28335 whole entry): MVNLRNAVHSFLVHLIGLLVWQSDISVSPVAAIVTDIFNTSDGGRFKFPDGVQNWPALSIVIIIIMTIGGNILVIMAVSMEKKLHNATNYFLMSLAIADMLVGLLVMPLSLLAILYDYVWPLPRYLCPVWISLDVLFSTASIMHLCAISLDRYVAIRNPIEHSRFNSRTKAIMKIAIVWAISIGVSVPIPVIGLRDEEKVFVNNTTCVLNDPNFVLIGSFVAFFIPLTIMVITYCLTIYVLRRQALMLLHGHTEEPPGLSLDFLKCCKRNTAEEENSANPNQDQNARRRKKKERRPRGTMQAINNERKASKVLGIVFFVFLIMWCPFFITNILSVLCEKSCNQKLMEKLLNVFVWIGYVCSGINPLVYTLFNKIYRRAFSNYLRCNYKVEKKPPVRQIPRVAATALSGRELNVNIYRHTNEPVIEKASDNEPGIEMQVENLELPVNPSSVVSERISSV
Summary of the method: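 Frozen membranes were from CHO-K1 cells stably expressing human recombinant 5-HT2C, with 1.4 nM [3H]mesulergine. Buffer was 50 mM Tris–HCl pH 7.4, 4 mM CaCl2 and 0.1% ascorbic acid, with methiothepin for nonspecific binding. Incubation ran 60 min at 27 °C, stopped by rapid filtration through 0.5% PEI-presoaked glass-fibre filters.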

[9] = biological target: 5-hydroxytryptamine receptor 2A (Homo sapiens, UniProt P28223); assay: Displacement of [3H]ketanserin from human recombinant 5-HT2A receptor expressed in CHO-K1 cells after 60 mins; type: cell-based
Chain of 5-hydroxytryptamine receptor 2A (P28223 whole entry): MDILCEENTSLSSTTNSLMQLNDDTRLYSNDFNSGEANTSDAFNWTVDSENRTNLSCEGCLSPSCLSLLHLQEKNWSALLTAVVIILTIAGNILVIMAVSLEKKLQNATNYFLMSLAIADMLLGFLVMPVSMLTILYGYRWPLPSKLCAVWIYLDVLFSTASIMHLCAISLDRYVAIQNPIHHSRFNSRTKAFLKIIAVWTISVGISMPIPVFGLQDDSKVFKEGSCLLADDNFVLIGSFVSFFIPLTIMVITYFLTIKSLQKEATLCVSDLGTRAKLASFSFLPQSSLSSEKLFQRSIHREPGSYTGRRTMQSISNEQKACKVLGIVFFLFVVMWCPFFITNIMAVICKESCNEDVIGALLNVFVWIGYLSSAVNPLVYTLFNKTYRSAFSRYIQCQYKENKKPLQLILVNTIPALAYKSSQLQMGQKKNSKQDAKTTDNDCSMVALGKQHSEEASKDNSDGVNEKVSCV
Summary of the method: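 Membranes were from CHO-K1 cells stably expressing 5-HT2A. Radioligand was at 1 nM, with mianserin defining nonspecific binding. Incubation ran 60 min at 27 °C in 50 mM Tris–HCl pH 7.4 with 4 mM CaCl2 and 0.1% ascorbic acid. Harvesting was by filtration through glass-fibre filters presoaked in 0.5% PEI.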

Mus musculus [10] = assay: Antidepressant activity in mouse assessed as decrease in duration of immobility at 50 mg/kg, po during final 5 mins of the 6 mins session by forced swimming test; type: functional, organism-based; set-up: dose 50 mg/kg
Summary of the method: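 Mice swim for 10 min in a 25-cm glass cylinder (10 cm diameter) holding 15 cm of water at 23 ± 1 °C. They are retested 24 h later for 6 min. Compound is suspended in 3% Tween 80 and given orally 60 min before the test. Total immobility time (floating upright, only small head-keeping movements) is scored over the last 5 min. Means ± S.E.M.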

[11] = Oral bioavailability in rat at 5 mg/kg; type: ADME, organism-based; details: in vivo
Summary of the method: (§2)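 Rats dosed once with the HCl salt, either i.v. at 1 mg/kg (n = 2 or 3) or orally at 5 mg/kg (n = 3). Plasma and brain levels were followed to derive Cmax, Clast, Tmax, t1/2, AUC, dose-normalised AUC, oral bioavailability (F) and the brain/plasma ratio.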

[12] = Half life in rat brain; type: ADME, tissue-based; summary of the method: as §2
Rattus norvegicus [13] = assay: Clast in rat at 5 mg/kg, po; type: ADME, organism-based; set-up: dose 5 mg/kg, route oral; details: in vivo; summary of the method: as §2
[14] = Tmax in rat at 5 mg/kg, po; type: ADME, organism-based; set-up: dose 5 mg/kg, route oral; details: in vivo; summary of the method: as §2
[15] = Cmax in rat brain; type: ADME, organism-based; summary of the method: as §2
[16] = Cmax in rat plasma; type: ADME, organism-based; summary of the method: as §2
[17] = Half life in rat plasma; type: ADME, cell-free; summary of the method: as §2
[18] = Tmax in rat plasma; type: ADME, cell-free; summary of the method: as §2
Rattus norvegicus [19] = assay: Dose normalized AUCirlf in rat at 5 mg/kg, po; type: ADME, organism-based; set-up: dose 5 mg/kg, route oral; details: in vivo; summary of the method: as §2
Rattus norvegicus [20] = assay: Clast in rat at 1 mg/kg, iv; type: ADME, organism-based; set-up: dose 1 mg/kg, route intravenous; details: in vivo; summary of the method: as §2
Brain = assay: Clast in rat brain; type: ADME, tissue-based; details: in vivo; summary of the method: as §2
[21] = Elimination half life in rat at 5 mg/kg, po; type: ADME, organism-based; set-up: dose 5 mg/kg, route oral; details: in vivo, read-out: beta t1/2 (converted); summary of the method: as §2
[22] = AUC in rat plasma; type: ADME, cell-free; summary of the method: as §2
[23] = Ratio of drug level in brain to plasma in rat; type: ADME, cell-free; summary of the method: as §2
[24] = Cmax in rat at 1 mg/kg, iv; type: ADME, organism-based; set-up: dose 1 mg/kg, route intravenous; details: in vivo; summary of the method: as §2
[25] = Cmax in rat at 5 mg/kg, po; type: ADME, organism-based; set-up: dose 5 mg/kg, route oral; details: in vivo; summary of the method: as §2
[26] = AUC (0 to infinity) in rat at 1 mg/kg, iv; type: ADME, organism-based, Plasma; set-up: time infinity, dose 1 mg/kg, route intravenous; details: plasma; summary of the method: as §2
[27] = Tmax in rat brain; type: ADME, tissue-based; summary of the method: as §2
Plasma = assay: Clast in rat plasma; type: ADME, cell-free; summary of the method: as §2
[28] = Half life in rat at 1 mg/kg, iv; type: ADME, organism-based; set-up: dose 1 mg/kg, route intravenous; details: in vivo; summary of the method: as §2
[29] = AUC (0 to infinity) in rat at 5 mg/kg, po; type: ADME, organism-based; set-up: time infinity, dose 5 mg/kg, route oral; details: plasma; summary of the method: as §2
[30] = AUC in rat brain; type: ADME, tissue-based; summary of the method: as §2
Rattus norvegicus [31] = assay: Dose normalized AUC (0 to infinity) in rat at 1 mg/kg, iv; type: ADME, organism-based; set-up: dose 1 mg/kg, route intravenous; details: in vivo; summary of the method: as §2

Cc1[nH]c(-c2ccccc2)cc1C(=O)NCCCN1CCN(c2cccc(Cl)c2Cl)CC1 [listing 1 of 2 here]
pIC50 (D(4) dopamine receptor): 5.73
pIC50 [1]: 6.34
pIC50 [2]: 5.85
Activity (Mus musculus [3]): <50%
pIC50 (D(2) dopamine receptor): 5.97
pIC50 (D(3) dopamine receptor): 6.48
pIC50 [4]: 6.93
pIC50 [5]: 6.86

CCn1c(-c2ccccc2)cc(C(=O)NCCCN2CCN(c3cccc(Cl)c3Cl)CC2)c1C
Activity (Mus musculus [6]): inactive
Activity (Mus musculus [7]): <25%

CCCn1c(-c2ccccc2)cc(C(=O)NCCCN2CCN(c3cccc(Cl)c3Cl)CC2)c1C
pIC50 (D(4) dopamine receptor): 6.19
Activity (Mus musculus [6]): 80%
pIC50 [1]: 6.39
pIC50 [2]: 5.72
Activity (Mus musculus [3]): <50%
pIC50 (D(2) dopamine receptor): 5.43
pIC50 (D(3) dopamine receptor): 5.97
pIC50 [4]: 7.03

Cc1c(C(=O)NCCCN2CCN(c3cccc(Cl)c3)CC2)cc(-c2ccccc2)n1CC(C)C
pIC50 [8]: 5.80
pIC50 [9]: 6.48
pIC50 [5]: 6.96

Cc1cccc(N2CCN(CCCNC(=O)c3cc(-c4ccccc4)n(C)c3C)CC2)c1C
Activity (Mus musculus [10]): Active

Cc1c(C(=O)NCCCN2CCN(c3cccc(Cl)c3Cl)CC2)cc(-c2ccccc2)n1C.Cl
bioavailability [11]: 24.8%
half-life [12]: 257 min
Clast (Rattus norvegicus [13]): 1000 pg/mL
Tmax [14]: 45 min
Cmax [15]: 30 ng/mL
Cmax [16]: 70 ng/mL
half-life [17]: 223 min
Tmax [18]: 1 h
AUC/dose (Rattus norvegicus [19]): 4.63 µg·min/mL
Clast (Rattus norvegicus [20]): 8 ng/mL
Clast (Brain): 0.02 µg/mL
half-life [21]: 188 min
AUC [22]: 240 ng·h/mL
Kp [23]: 34.5
Cmax [24]: 454 ng/mL
Cmax [25]: 118 ng/mL
AUC(0-inf) [26]: 312 ng·h/mL
Tmax [27]: 2 h
Clast (Plasma): 0.04 µg/mL
half-life [28]: 169 min
AUC(0-inf) [29]: 386 ng·h/mL
AUC [30]: 82.7 ng·h/mL
AUC/dose (Rattus norvegicus [31]): 18.703 µg·min/mL

Cc1cccc(N2CCN(CCCNC(=O)c3cc(-c4ccccc4)n(N4CCCCC4)c3C)CC2)c1C
pIC50 [8]: 6.38
pIC50 [9]: 6.88
pIC50 [5]: 7.04

Cc1c(C(=O)NCCCN2CCN(c3cccc(Cl)c3Cl)CC2)cc(-c2ccccc2)n1N1CCCCC1
Activity (Mus musculus [6]): inactive
pIC50 [1]: 6.31
Activity (Mus musculus [7]): Active

Cc1[nH]c(-c2ccccc2)cc1C(=O)NCCCN1CCN(c2cccc(Cl)c2Cl)CC1 [listing 2 of 2 here]
Activity (Mus musculus [6]): inactive
Activity (Mus musculus [7]): Active
